HSF-1 act: HSF-1 activators, primary screen, NIH3T3-HGL cells, MG132 stress, luminescence, single point. NIH3T3-HGL HSF-1 luciferase reporter, 8 h; 100% = twice DMSO control signal. activation, % at 9 µM. actives 1.7% (n = 300,000). AID 504408, 2011;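 active = mean replicate activation of at least 50% with a set share of replicates each reaching 50%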;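 also: 0% = median of the neutral control wells and 100% = twice that signal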
HSP90 refold inh: HSP90 inhibitors, primary screen, cell lysate, luminescence | AID 1789, 2009 | actives 0.91% (n = 290,000) | inhibition, % at 5.6 µM | Heat shock protein HSP 90 (rabbit reticulocyte lysate; luciferase refolding) | Rabbit reticulocyte lysate, luciferase refolding luminescence, 3 h;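 active = inhibition above the screen-wide mean plus 3 SD, computed separately per campaign, cut at about 16% in these data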;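 also: 0% = DMSO wells and 100% = 60 µM geldanamycin wells; inhibitors lower the luminescence because luciferase stays unfolded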
HCV NS3 hel inh: inhibitors of HCV NS3 helicase, primary screen, biochemical, Cy5 molecular beacon fluorescence. Hepatitis C virus NS3 helicase. NS3 helicase DNA unwinding. inhibition, % at 10.9 µM. actives 0.56% (n = 290,000);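 active = inhibition above the mean of all tested compounds plus 3 SD, set per campaign, cut at about 35% in these data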;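 also: 0% = DMSO wells and 100% = thioflavine S control wells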
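Measured by: Cy5 fluorescence, 0 and 60 min reads / Assay system: NS3 helicase fragment of HCV / Control set: low DMSO, high thioflavine S at 110 µM / Times: 1 h reaction at 25 °C, ATP-initiated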
HCV core dimer: inhibitors of HCV core protein dimerization, primary screen, biochemical, TR-FRET, high-throughput; inhibition, % at 5 µM; actives 0.33% (n = 300,000); TR-FRET GST/Flag-core106 dimerization, 1536-well; AID 1899, 2009;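 active = inhibition above the mean of all tested compounds plus 3 SD, set per screening campaign, cut at about 45% in these data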
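System – GST-tagged and Flag-tagged HCV core protein residues 1-106 · Repeats – one well for each compound · Technique – TR-FRET 671 and 617 nm emission · Doses – one concentration, 5 µM, in 0.5% DMSO · Times – 4 h, 22.5 °C incubation · Also added – Eu donor and XL665 acceptor anti-tag antibodies · Measure – percent inhibition of core106 dimerization signal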
FID counter: compounds displacing fluorescent DNA intercalator, primary screen, artefact control for HCV NS3 helicase inhibitor project, biochemical, FID fluorescence. DNA fluorescent intercalator displacement. inhibition, % at 7.9 µM. AID 1845, 2009. actives 0.17% (n = 290,000); in the data active = inhibition above about 37%;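 also: 0% = vehicle and 100% = reference compound; higher means more ethidium bromide displaced from hairpin DNA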
HSF1 inhib: HSF1 inhibitors in luciferase reporter cells, primary screen, cell-based, NIH3T3, luminescence; NIH3T3-HGL HSE-luciferase, MG132-induced, luminescence 8 h; active compounds read low; activity change, negative = inhibition, % at 7.5 µM (by protocol); actives 0.77% (n = 300,000); AID 2098, 2009;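 active = more than half of replicate wells show activity change below -50%, luminescence cut by over half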;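 also: luciferase reports HSF-1 transcriptional activity via heat shock element; 0% = median of DMSO wells and -100% = zero luminescence signal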
* hit, by the source's call; ? = inconclusive; · = not tested or not shown. Sampled rows, rich in hits. Any-hit rate of the full collection: about 3.9%.

SMILES	HSF-1 act	HSP90 refold inh	HCV NS3 hel inh	HCV core dimer	FID counter	HSF1 inhib
O=C(NNC(=O)C1C2C=CC(C2)C1C(=O)O)c1ccccc1O (centres undefined)	9.9	1.6	1.2	0.1	-6.6	-9.7
COc1cc(CNCCO)cc(Cl)c1OCc1ccc(Cl)cc1Cl	-0.2	3.8	-60.1	-16.2	43.4*	3.0
O=C(Nc1ccc2c(c1)OCCO2)NC1(C(F)(F)F)Oc2ccccc2O1	-71.7	-1.8	-5.2	1.7	-1.2	-67.3*
COc1ccc(N=c2sc3ccccc3n2C)cc1	54.7*	-9.6	-5.5	-2.8	-12.2	30.6
COC(=O)C1=C(C)NC(C)=C(C(=O)OC)C1c1ccc(-c2cccc(Cl)c2Cl)o1	53.2*	4.4	31.7	-1.3	-2.4	22.1
C=CCn1c(C)cc(C(=O)Cn2ncc(Cl)c(Cl)c2=O)c1C	?	1.5	27.8	50.7*	-12.4	41.0
COc1cc(/C=C2\COC/C(=C\c3cc(OC)c(OC)c(OC)c3)C2=O)cc(OC)c1OC	-92.8	4.5	-1.2	·	-9.8	-92.5*
CCCOc1ccc(/C(O)=C2/C(=O)C(=O)N(CCN(C)C)C2c2ccc(O)c(OC)c2)cc1 (centres undefined)	-80.1	7.2	-4.0	·	-4.0	-76.9*
C=CCN(C(=O)CCc1ccccc1OC)c1nc(-c2ccc(S(C)(=O)=O)cc2)cs1	57.9*	11.1	12.2	-7.4	-19.1	14.9
Cc1cc(=O)n(CCCc2ccccc2)[nH]1	32.2	·	·	-19.2	·	9.4
O=C(N/N=C/c1cc([N+](=O)[O-])ccc1O)c1ccncc1	-61.1	-2.6	-3.0	-3.4	-4.2	-54.3*
CCN(CC)c1ccc(/C=C/C(=O)C2C(=O)C=C(C)OC2=O)cc1 (centres undefined)	38.8	-1.4	21.1	3.5	-11.6	6.1
CCOc1ccc(N2CSC3=C(C#N)C(c4ccco4)CC(=O)N3C2)cc1 (centres undefined)	0.0	1.6	14.2	78.5*	-21.2	-6.7
CCCCCC(=O)NC(=S)NC1C2CC3CC(C2)CC1C3 (centres undefined)	-5.9	-0.4	-2.1	1.2	-16.4	5.8
Cc1cc(C)c2nc(C)cc(N/N=C/c3ccc(O)cc3)c2c1	10.6	1.8	-10.3	-15.8	48.2*	9.4
Cc1sc(NC(=O)C2CCCCC2C(=O)O)c(C(N)=O)c1-c1ccccc1 (centres undefined)	-2.5	5.5	1.1	-3.6	-35.2	4.6
CCCCCc1cc(O)c2c(C)cc(=O)oc2c1	1.6	1.8	-7.6	6.6	5.6	-3.8
Cc1ccc(C2=NNC(=Nc3ccc(F)cc3)SC2)cc1	·	1.6	9.3	·	6.9	·
Cc1c(NC(=O)c2ccc(-c3cccc([N+](=O)[O-])c3)o2)c(=O)n(-c2ccccc2)n1C	11.3	-3.2	-1.9	-9.9	-13.4	0.1
CC1(C)C2CCC(C2)C1(C)NC(=O)CN1CCCC1 (centres undefined)	7.9	-0.8	13.4	1.3	4.5	1.3
COCCCN1CCc2[nH]c(=S)[nH]c(=O)c2C1	58.1*	0.9	-4.9	1.2	-4.1	21.1
O=C(CCl)Nc1ccc(-c2ccccc2)cc1	-47.6	3.5	-14.6	1.3	-3.3	?
Cc1ccccc1CSCC(=O)NCCSc1ccccn1	33.7	-1.3	-2.0	11.9	-28.3	0.1
COc1ccccc1C(=O)NCC(=O)OCC(=O)c1cccc2ccccc12	60.3*	·	·	1.0	·	19.0
COc1ccc(NC(=S)Nc2ccc(Oc3ccccc3)cc2)cc1	-68.3	0.6	-10.9	8.9	-2.9	-64.7*
SMILES	HSF-1 act	HSP90 refold inh	HCV NS3 hel inh	HCV core dimer	FID counter	HSF1 inhib
Cc1ccc(-c2c(C(=O)Nc3ccccc3C)c(C)[nH]c(=S)c2C#N)o1	10.1	2.6	39.0*	40.8	-22.1	4.5
CCOc1ccc(-c2cc(C(=O)NCCCN3CCOCC3)c3ccccc3n2)cc1	7.0	1.1	-20.7	-0.6	19.0	3.1
O=C(Cc1ccccc1[N+](=O)[O-])NCC1(c2cccc3c2OCO3)OCCO1	2.2	·	·	·	·	2.2
CCCCN(Cc1cc2cccc(C)c2[nH]c1=O)S(C)(=O)=O	6.3	6.6	-1.4	-2.9	-22.9	-0.4
CN(C)CCCN(Cc1cc2cc3c(cc2[nH]c1=O)OCO3)C(=S)Nc1ccccc1	12.8	2.8	2.8	-2.6	47.4*	5.3
COc1ccccc1N1CCN(C(=O)CN(c2ccccc2OC)S(=O)(=O)c2ccccc2)CC1	·	1.3	-13.0	0.7	-37.5	·
COc1ccccc1/C=C1/SC(=S)N(C(C)C(=O)NC2C=CS(=O)(=O)C2)C1=O (centres undefined)	63.8*	6.3	19.4	-2.4	-41.4	10.5
COc1ccc(-n2cc([N+](=O)[O-])c(=O)c3ccc(Cl)cc32)cc1	-74.6	·	·	-1.7	·	-66.0*
N#Cc1cc(C(=O)c2cc(F)ccc2O)cn(-c2nccs2)c1=O	-15.0	-1.9	22.3	48.0*	-4.9	6.5
Cc1ccc[n+](CC(=O)Nc2ccc([N+](=O)[O-])cc2Cl)c1	66.6*	-3.0	3.6	-4.0	3.6	26.7
COc1ccc(CN2CCN(C(C)C)C(CCO)C2)cc1Cn1cncn1 (centres undefined)	1.9	1.8	-5.3	-2.8	0.4	2.1
Cc1ccc(S(=O)(=O)N2CCN(CC(=O)N/N=C/c3ccccc3OCC(=O)O)CC2)cc1	-24.5	-0.8	5.0	5.6	-42.1	?
Cc1ccc(C2=NN(C(=S)Nc3ccccc3)C(c3ccco3)C2)cc1 (centres undefined)	60.6*	7.2	14.1	-6.6	-9.0	38.5
O=C(N=Nc1c(O)[nH]c2ccc([N+](=O)[O-])cc12)c1cc(-c2ccccc2Cl)nc2ccccc12	1.9	-2.3	-2.7	47.4*	-2.8	-0.1
COC(=O)c1c(C)oc2ccc(N(C(=O)c3ccncc3)S(=O)(=O)c3ccc4ccccc4c3)cc12	3.7	2.8	-20.9	11.5	-13.7	-1.7
CN(C)c1ccc(C2NC(=O)c3ccccc3N2)cc1 (centres undefined)	78.2*	15.4	9.2	-18.5	-2.5	53.6
CCC1Sc2ccc(S(=O)(=O)Nc3cc(OC)cc(OC)c3)cc2NC1=O (centres undefined)	6.7	0.3	-5.4	1.6	-23.3	-2.4
COc1ccccc1N1CCN(CCN2C(=O)C3CCCN3C2=O)CC1 (centres undefined)	31.0	-1.3	-3.3	-4.8	2.1	6.8

Bioassay records (PubChem)
